According to ChEMBL document CHEMBL1208687, “Synthesis, antibacterial activity evaluation and QSAR studies of novel dispiropyrrolidines” (2010):
≈ marks a conversion by molar mass, not a printed value.

What was measured:
Type in all cases: functional
Bacillus subtilis = assay: Antimicrobial activity against Bacillus subtilis NCIM 2718 after 18 hrs by broth microdilution assay; conditions: NCIM 2718, 18 h
Outline: (§1)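 MIC by broth microdilution in Mueller Hinton broth, final inoculum 5 × 10⁵ CFU/ml. Compounds dissolved in absolute ethanol (10 mg per 1 ml stock), then serially diluted into successive wells. Incubated with organism at 37 °C for 18 h with growth and sterility controls, ethanol blank, and uninoculated dilutions checked for precipitation. Then 0.01% resazurin added, read after 2 h further incubation.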

Staphylococcus aureus = assay: Antimicrobial activity against Staphylococcus aureus NCIM 5021 after 18 hrs by broth microdilution assay; conditions: NCIM 5021, 18 h; outline: as §1
Pseudomonas aeruginosa = assay: Antimicrobial activity against Pseudomonas aeruginosa NCIM 5029 after 18 hrs by broth microdilution assay; conditions: NCIM 5029, 18 h; outline: as §1

Structure (SMILES)	MIC (Bacillus subtilis) [µM]	MIC (Staphylococcus aureus) [µM]	MIC (Pseudomonas aeruginosa) [µM]
Cc1ccc([C@H]2CN(C)[C@@]3(C(=O)Nc4ccccc43)[C@@]23CC(=O)N(C)C3=O)cc1	642 (≈ 250 µg/mL)	321 (≈ 125 µg/mL)	321 (≈ 125 µg/mL)
COc1ccc([C@H]2CN(C)[C@@]3(C(=O)N(C)c4ccccc43)[C@@]23CC(=O)N(C)C3=O)cc1	596 (≈ 250 µg/mL)	298 (≈ 125 µg/mL)	298 (≈ 125 µg/mL)
COc1ccc([C@H]2CN(C)[C@@]3(C(=O)Nc4ccccc43)[C@@]23CC(=O)N(C)C3=O)cc1	617 (≈ 250 µg/mL)	617 (≈ 250 µg/mL)	154 (≈ 62.4 µg/mL)
C#CCN1C(=O)[C@]2(c3ccccc31)N(C)C[C@H](c1ccccc1O)[C@]21CC(=O)N(C)C1=O	291 (≈ 125 µg/mL)	291 (≈ 125 µg/mL)	146 (≈ 62.7 µg/mL)
CN1C(=O)C[C@@]2(C1=O)[C@@H](c1ccccc1O)CN(C)[C@@]21C(=O)N(C)c2ccccc21	617 (≈ 250 µg/mL)	617 (≈ 250 µg/mL)	77 (≈ 31.2 µg/mL)
CN1C(=O)C[C@@]2(C1=O)[C@@H](c1ccc(Cl)cc1)CN(C)[C@@]21C(=O)Nc2ccccc21	610 (≈ 250 µg/mL)	305 (≈ 125 µg/mL)	152 (≈ 62.3 µg/mL)
CN(C)[C@@H]1C(O)=C(C(N)=O)C(=O)[C@@]2(O)C(O)=C3C(=O)c4c(O)cccc4[C@@](C)(O)[C@H]3C[C@@H]12 [TETRACYCLINE]	1 (≈ 0.444 µg/mL)	2 (≈ 0.889 µg/mL)	4 (≈ 1.78 µg/mL)
COc1ccc([C@H]2CN(C)[C@@]3(C(=O)N(Cc4ccccc4)c4ccccc43)[C@@]23CC(=O)N(C)C3=O)cc1	504 (≈ 250 µg/mL)	252 (≈ 125 µg/mL)	252 (≈ 125 µg/mL)
CN1C(=O)C[C@@]2(C1=O)[C@@H](c1ccc(Cl)cc1)CN(C)[C@@]21C(=O)N(C)c2ccccc21	590 (≈ 250 µg/mL)	295 (≈ 125 µg/mL)	147 (≈ 62.3 µg/mL)
CN1C(=O)C[C@@]2(C1=O)[C@@H](c1ccccc1O)CN(C)[C@@]21C(=O)Nc2ccccc21	639 (≈ 250 µg/mL)	639 (≈ 250 µg/mL)	80 (≈ 31.3 µg/mL)
CC1(C)S[C@@H]2[C@H](NC(=O)[C@H](N)c3ccccc3)C(=O)N2[C@H]1C(=O)O [AMPICILLIN]	168 (≈ 58.7 µg/mL)	84 (≈ 29.4 µg/mL)	168 (≈ 58.7 µg/mL)
